The results in this text go back to ChEMBL document CHEMBL1124774, “Synthesis and biological activity of some derivatives of rifamycin P” (1990).

For assay [1], the system named is Streptococcus pyogenes. The experiment in a line: In vitro antibacterial activity of compound against Streptococcus pyogenes C 203 SKF 13400. The assay is classed as functional. In a few lines: (§1)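 Streptococcal MICs were run by twofold microdilution in Todd-Hewitt broth over 128-0.0001 µg/mL. Inoculum was 10^4 cfu/mL, with incubation at 37 °C for 18-24 h.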
Assay [2] has as its system Staphylococcus epidermidis. The experiment in a line: In vitro antibacterial activity of compound against Staphylococcus epidermidis ATCC 12228. The class given is functional. In a few lines:
(§2)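 Twofold microdilution MIC in Iso-Sensitest broth over 128-0.0001 µg/mL. Inoculum was 10^4 cfu/mL, with incubation at 37 °C for 18-24 h.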

Assay [3] has as its system Klebsiella pneumoniae. The assay can be described thus: In vitro antibacterial activity of compound against Klebsiella pneumoniae ISM. The class given is functional.
Assay [4] concerns Mycobacterium avium. The assay can be described thus: 90% inhibition of the 20 Mycobacterium avium complex (MAC) clinical isolates.
Assay [5] deals with Streptococcus pyogenes. The assay can be described thus: Inhibitory concentration of compound against Streptococcus pyogenus septicemia in the mouse, administarted in subcutaneous route. The assay is classed as functional. The settings on record: sc. In outline:
(§3)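 Male and female CD1 mice (18-22 g) were infected ip with S. pyogenes C203, with the challenge set so untreated mice died within 48 h. Groups of five received a single treatment immediately after infection. ED50 was calculated from the percentage surviving at each dose on day 10.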

For assay [6], the system named is Haemophilus influenzae. The experiment in a line: In vitro antibacterial activity of compound against Haemophilus influenzae ATCC 19418. The assay is classed as functional.
In assay [7] the test system is Streptococcus pyogenes. The assay can be described thus: Minimum inhibitory concentration of compound against Streptococcus pyogenus septicemia in the mouse. The assay is classed as functional.
Assay [8] concerns Escherichia coli. The assay can be described thus: In vitro antibacterial activity of compound against Escherichia coli SKF 12140. The assay is classed as functional.
Assay [9] relates to Mycobacterium avium. The experiment in a line: 50% inhibition of the 20 Mycobacterium (MAC) avium complex clinical isolates. The class given is functional. In a few lines:
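Agar-dilution MICs, 2-fold dilutions over 128-0.0001 μg/mL, on Middlebrook 7H10 agar with 2% glycerol and 10% OADC. Organisms from Loevenstein-Jensen slants were grown in 7H9 broth with 0.5% Tween and 10% OADC, adjusted to McFarland no. 1, and spotted with a multipoint inoculator. Plates were sealed and incubated at 22, 30 or 37 °C for 4-20 days depending on strain.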

Assay [10] deals with Enterococcus faecalis. The assay can be described thus: In vitro antibacterial activity of compound against Streptococcus faecalis ATCC 7080. The class given is functional. In a few lines: as §2
The test system of assay [11] is Mycobacterium avium. The assay can be described thus: Minimum inhibitory concentration of compound against 20 Mycobacterium avium complex (MAC) clinical isolates.
For assay [12], the system named is Staphylococcus aureus. The experiment in a line: In vitro antibacterial activity of compound against Staphylococcus aureus Tour L 165. The class given is functional. In a few lines:
as §2

Assay [13] relates to Streptococcus pyogenes. The assay can be described thus: Inhibitory concentration of compound against Streptococcus pyogenus septicemia in the mouse, administarted in OS route. The class given is functional. In outline:
as §3

In assay [14] the test system is Neisseria gonorrhoeae. The experiment in a line: In vitro antibacterial activity of compound against Neisseria gonorrhoeae ISM 68/126. The class given is functional.
Assay [15] concerns Proteus vulgaris. The assay can be described thus: In vitro antibacterial activity of compound against Proteus vulgaris X19H ATCC 881. The assay is classed as functional.
In assay [16] the test system is Streptococcus pneumoniae. The experiment in a line: In vitro antibacterial activity of compound against Streptococcus pneumoniae UC 41. The class given is functional. In outline:
as §1

Assay [17] deals with Pseudomonas aeruginosa. The assay can be described thus: In vitro antibacterial activity of compound against Pseudomonas aeruginosa ATCC 10145. The assay is classed as functional. In outline: as §2

Values after ≈ are worked out from the molar mass of the structure shown.

For the compound `CCCCN(CCCC)c1nc2c(s1)c1c(O)c3c(O)c(C)c4c(c32)C(=O)C(C)(O/C=C/C(OC)C(C)C(OC(C)=O)C(C)C(O)C(C)C(O)C(C)/C=C/C=C(/C)C(=O)N1)O4` (configuration not stated), the MIC in assay [1] is 0.125 µg/mL (≈ 0.144 µM); in [2], 0.125 µg/mL (≈ 0.144 µM); in assay [3], greater than 128 µg/mL; in [6] it was 1 µg/mL (≈ 1.15 µM); in assay [7] it was 0.125 µg/mL (≈ 0.144 µM); in assay [8], greater than 128 µg/mL. For the same compound, the MIC in assay [10] was 4 µg/mL (≈ 4.62 µM); in [11], 0.25 µg/mL (≈ 0.289 µM); in assay [12] it was 0.063 µg/mL (≈ 0.0727 µM); in assay [14], 2 µg/mL (≈ 2.31 µM); in assay [15], greater than 128 µg/mL; in assay [16], 0.063 µg/mL (≈ 0.0727 µM). In assay [17], the MIC was greater than 128 µg/mL. For the same compound, the MIC90 in [4] was determined as 2 µg/mL (≈ 2.31 µM). Besides, the ED50 (as a rule, the dose that gives a 50% effect, or the effect in half of the subjects) was determined as 1.62 mg/kg in assay [5] and 1.23 mg/kg in [13]. The MIC50 (in general, the lowest concentration that inhibits either 50% of growth or 50% of the strains tested, depending on the study) in [9] came out at 1 µg/mL (≈ 1.15 µM).
